Screens (PubChem)
KCNK3 inh: human KCNK3 channel inhibition, primary screen. 0.84% of 340,000 active. B-score at 10 µM. AID 602410. O14649. CHO-KCNK3 thallium flux, FluxOR fluorescence; active compounds read low;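 active = B-score under library mean minus 4 SD, starting fluorescence ratio at most library mean plus 5 SD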;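 also: more negative B-score means stronger inhibition of thallium flux through KCNK3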
Kir21 inh: inhibitors of mouse Kir2.1 inward-rectifier potassium channel. B-score at 10 µM. 0.85% of 310,000 active. HEK293-Kir2.1, FluxOR thallium flux fluorescence; active compounds read low. AID 1672;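 active = fluorescence ratio B-score at or below minus 3 SD of library scores, with starting-brightness B-score within 2 SD, cut at about -4.2 in these data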;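 also: channel flux triggered by added potassium and thallium sulfate stimulus; B-score of peak minus minimum fluorescence over baseline after thallium stimulus; more negative B-score means stronger Kir2.1 block with less thallium influx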
KCNK9 block: inhibitors of human KCNK9 two-pore domain potassium channel; HEK293 KCNK9, FluxOR thallium flux fluorescence; active compounds read low; Q9NPC2; B-score at 10 µM; 1.2% of 310,000 active;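 active = ratio B-score over 3 SD below the library mean, with starting fluorescence within 5 SD of its mean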;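 also: negative B-score means less thallium flux so channel inhibition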
hERG rescue: hERG (human) protection from proarrhythmic block. 0.51% of 310,000 active. CHO-hERG, FluxOR thallium flux, dofetilide IC70 present. activation (rescue from dofetilide block), less the hit threshold, % at 10 µM. AID 1511. Q12809;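 active = activation above the mean of controls blocked by dofetilide plus 5 SD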;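 also: thallium influx through hERG after potassium depolarization seen as dye fluorescence rise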
Target sequence (Q12809 whole entry, looked up): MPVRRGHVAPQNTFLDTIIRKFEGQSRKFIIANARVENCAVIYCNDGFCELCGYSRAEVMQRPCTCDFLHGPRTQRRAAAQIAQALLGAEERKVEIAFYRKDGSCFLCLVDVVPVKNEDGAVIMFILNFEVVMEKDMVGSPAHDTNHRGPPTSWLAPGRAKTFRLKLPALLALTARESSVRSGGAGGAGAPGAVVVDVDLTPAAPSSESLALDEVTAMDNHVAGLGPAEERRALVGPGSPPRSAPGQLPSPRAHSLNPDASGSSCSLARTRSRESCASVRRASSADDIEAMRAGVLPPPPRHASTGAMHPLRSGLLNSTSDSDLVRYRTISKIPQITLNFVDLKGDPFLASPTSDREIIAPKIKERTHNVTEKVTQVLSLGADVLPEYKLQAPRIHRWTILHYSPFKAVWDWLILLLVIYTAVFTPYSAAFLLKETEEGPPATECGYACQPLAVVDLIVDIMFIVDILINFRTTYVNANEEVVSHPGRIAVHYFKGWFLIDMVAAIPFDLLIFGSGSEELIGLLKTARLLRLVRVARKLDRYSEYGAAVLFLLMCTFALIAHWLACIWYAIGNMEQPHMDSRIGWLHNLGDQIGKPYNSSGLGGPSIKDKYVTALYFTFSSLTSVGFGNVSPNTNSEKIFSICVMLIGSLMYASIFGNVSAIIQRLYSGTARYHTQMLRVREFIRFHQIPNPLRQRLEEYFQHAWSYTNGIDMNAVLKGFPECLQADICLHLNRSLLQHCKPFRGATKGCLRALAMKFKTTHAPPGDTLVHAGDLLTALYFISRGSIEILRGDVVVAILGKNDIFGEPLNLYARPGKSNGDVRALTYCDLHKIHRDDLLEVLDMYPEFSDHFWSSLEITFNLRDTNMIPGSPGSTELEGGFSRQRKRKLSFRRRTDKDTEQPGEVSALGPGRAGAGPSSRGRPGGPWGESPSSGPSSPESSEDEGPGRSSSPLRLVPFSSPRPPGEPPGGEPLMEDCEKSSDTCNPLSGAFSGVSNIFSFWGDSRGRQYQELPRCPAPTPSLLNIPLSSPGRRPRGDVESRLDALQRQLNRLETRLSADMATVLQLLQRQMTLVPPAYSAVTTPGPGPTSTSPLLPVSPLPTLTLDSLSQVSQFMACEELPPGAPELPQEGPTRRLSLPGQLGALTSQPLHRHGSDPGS
KCNQ1 inh: human KCNQ1 channel inhibition | AID 2642 | CHO-K1 KCNQ1, FluxOR thallium flux fluorescence; active compounds read high | 1.3% of 310,000 active | B-score at 10 µM | P51787;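 active = compounds whose thallium flux B-score, printed positive for inhibition, exceeds three library SD while starting fluorescence stays within three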;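 also: channel opened by potassium depolarization with thallium stimulus after 20 min compound exposure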
KCNQ1 act: potentiates or activates the human KCNQ1 potassium channel. CHO-K1 KCNQ1, thallium flux FluxOR fluorescence; active compounds read high. 0.35% of 310,000 active. AID 2648. B-score at 10 µM;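 active = fluorescence ratio B-score, a plate-corrected score, at least three library SD, with initial intensity B-score within 5 SD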
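assay system = KCNQ1-transfected CHO-K1 cells | medium = assay buffer with matched DMSO | probe or stimulus = depolarizing K+/Tl+ stimulus, K2SO4 and Tl2SO4 each 12.5 mM in 5x stock | dosing = single dose | incubation = dye 90 min, compound 20 min, room temperature | detection = kinetic FluxOR fluorescence, 10 s baseline plus 110 s post-stimulus | evaluation = ratio B score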
Hits are given with their value; 0 = inactive; - = no result shown. Hits are enriched below; roughly 3.7% of the tested compounds scored in any of these assays.

SMILES	KCNK3 inh	Kir21 inh	KCNK9 block	hERG rescue	KCNQ1 inh	KCNQ1 act
COc1ccccc1CNCc1cc(Br)ccc1OC	0	-6.05	0	0	0	0
COC(=O)C(CC(=O)c1ccc(Br)cc1)n1cccn1 (configuration not stated)	0	0	0	0	0	0
CCOc1ccc(C(=O)NCCc2ccccc2)cc1	0	0	0	0	0	0
O=C(COc1ccc(Br)cc1)N1CCc2ccccc2C1	0	0	0	0	0	0
CCOc1ccc(NC(=O)CN2C(=O)NC(C)(c3ccc4c(c3)OCCCO4)C2=O)cc1OCC (configuration not stated)	0	-	-	-	-	-
O=C(c1ccccc1)C1CC=CCC1C(=O)c1ccccc1 (configuration not stated)	0	-	-	-	-	-
COc1ccc(CC(=O)n2nc(-c3ccccc3)nc2NCc2ccco2)cc1	0	0	0	0	0	0
Cc1noc(C)c1S(=O)(=O)Nc1cccc(C(F)(F)F)c1	0	0	0	0	6	0
CCCCOC(=S)NC(=O)c1sc2ccccc2c1Cl	0	0	0	31	0	53
Cc1ccc(/C=C2\SC(=S)N(/N=C/c3cc([N+](=O)[O-])ccc3O)C2=O)o1	0	0	0	0	6	0
COc1ccc(C(CCNCc2ccc(N(C)C)cc2)C(C)C)cc1 (configuration not stated)	0	-5.05	0	0	0	0
CCCS(=O)(=O)N1CCCC(C(=O)NCc2ccc(C)cc2)C1 (configuration not stated)	0	0	0	0	0	0
Cc1ccccc1Nc1nc(N)c2ccccc2n1	0	0	0	0	0	0
CCOC(=O)c1c(-c2ccccc2)csc1NC(=O)C(C)NCc1ccco1 (configuration not stated)	0	0	0	0	7	0
FC(F)(F)c1cnc2c(c1)[nH]c(=S)n2-c1ccc(Cl)cc1	0	0	0	5.5	0	0
O=[N+]([O-])c1ccc(NC(=S)NCCc2ccccc2)cc1	0	0	0	0	6	0
O=C(CSc1nccc(-c2cccs2)n1)Nc1cccc(Cl)c1	0	0	0	0	0	0
CCOC(=O)/C(=N\Nc1ccccc1Cl)N1CC(C)OC(C)C1 (configuration not stated)	0	0	0	0	0	0
Cc1csc(NC(=O)CSC2=NS(=O)(=O)c3ccccc3N2)n1	0	0	0	0	0	0
COc1ccc(Br)cc1CN(C)CC(=O)Nc1cccc(S(N)(=O)=O)c1	0	-4.58	0	0	0	0
Cc1ccc(S(=O)(=O)NCc2ccc(C(=O)NC3CCC(O)CC3)cc2)cc1C (configuration not stated)	0	-	-	-	-	-
CSc1nc2sc3c(c2c(=S)[nH]1)CC(C)(C)OC3	0	0	0	56.5	0	82
O=C(NC(=S)Nc1ccc(CN2CCOCC2)cc1)c1ccc(-c2cccc(Cl)c2)o1	0	0	0	0	0	20
COc1ccc(C)cc1-n1nnnc1SCC(=O)NC1CC1	0	-	-	-	-	-
CCOC(=O)c1c(C)[nH]c(C)c1C(=O)CSc1nc2ccccc2n1CCOC	0	0	0	0	0	0
SMILES	KCNK3 inh	Kir21 inh	KCNK9 block	hERG rescue	KCNQ1 inh	KCNQ1 act
CC(C)Oc1ccc(C(=O)Nc2cccc3cccnc23)cc1	0	0	-6.8	0	0	0
O=C(CN1C(=O)c2ccccc2S1(=O)=O)NCc1cccs1	0	0	0	0	0	0
Cc1nc2ccccc2c2oc(C(=O)NCC3COc4ccccc4O3)cc12 (configuration not stated)	-10	0	0	0	0	0
CN1CCCC1CCNc1ccc2sc3ccccc3c(=O)c2c1 (configuration not stated)	0	0	-7.5	0	0	0
O=C(COC(=O)c1ccccc1)NCc1ccco1	0	0	0	0	0	0
CCOC(=O)N/N=C/c1c(C)nn(-c2ccccc2Cl)c1Cl	0	0	-8.08	0	0	0
Cc1ccccc1OCC(=O)NCCC1=CCCCC1	0	-5.4	0	0	0	0
Cc1ccc(C2C(/C=C3/SC(=S)NC3=O)=C(c3cccs3)Oc3ccccc32)cc1 (configuration not stated)	0	0	0	0	0	8
O=C(CNCC1CCCCC1)Nc1ccc(OC(F)(F)F)cc1	0	0	0	0	0	20
S=c1nc(-c2ccccc2)[nH]n1-c1ccccc1	0	0	0	15	0	74
Cc1ccc(S(=O)(=O)/N=C2/NC(=O)/C(=C\c3ccccc3)S2)cc1	0	-	-	-	-	-
COc1ccc(CC(=O)Nc2ccccc2N2CCCC2)cc1	0	-6.3	0	0	0	0
O=C1/C(=C/c2ccc(O)c([N+](=O)[O-])c2)SC(=S)N1Cc1ccccc1	0	0	0	0	8	0
S=C(NCCSCc1ccc(Cl)cc1)Nc1ccccc1	0	0	0	0	0	0
CC(=O)Oc1ccc(C(=O)NCc2ccc3c(c2)OCO3)cc1	0	0	0	0	0	0
Cn1nc(C(=O)Nc2ccc3c(c2)OCCO3)cc1C(=O)O	0	0	0	0	0	0
O=C(CCCSCCCC(=O)NN=Cc1ccccc1)NN=Cc1ccccc1	0	-	-	-	-	-
NC(=O)c1cc(S(=O)(=O)N2CCCC2)ccc1OCCOc1ccccc1	0	-	-	-	-	-
C/C(=N/NC(=S)Nc1cccc(C)c1)c1cccc([N+](=O)[O-])c1	0	0	0	0	0	10
O=C(CSc1c(Cl)cccc1Cl)N1CCC(c2nc3ccccc3s2)CC1	0	0	0	0	0	0
O=c1c2ccccc2nc(SCc2ccc([N+](=O)[O-])cc2)n1-c1ccccc1	0	0	-7.7	0	0	0
NC(=O)c1ccccc1OCC(=O)Nc1ccc2c(c1)OCCO2	0	-	-	-	-	-
Cc1ccc(NCCC(=O)c2cccc([N+](=O)[O-])c2)cc1	0	0	0	0	9	0
CCOC(=O)CNC(=O)COc1coc(CN2CCN(Cc3ccccc3)CC2)cc1=O	0	0	0	0	0	0
COc1ccc(NC(=S)NC(=O)c2ccc(Br)o2)cc1	0	0	0	9.4	0	17
CN(C)CCn1c(N)nc2ccccc21	0	0	0	0	0	0
CCC(C)NC(=O)CNC(=O)c1nn(-c2ccc(OC)cc2OC)c(=O)c2ccccc12 (configuration not stated)	0	0	0	0	0	0
Cc1ccccc1C(=O)c1cccn1CC(=O)NCc1ccccc1Cl	0	0	0	0	0	0
CCCN(Cc1ccccc1)C(=S)NC(=O)c1ccccc1[N+](=O)[O-]	0	0	0	29	0	0
